Results from ChEMBL document CHEMBL1130878 (Bioorg Med Chem Lett, 1998).

How the values were obtained:
[1] = target: T1, Endothelin receptor type B (Sus scrofa, UniProt P35463); assay: In vitro ability to inhibit specific [125I]ET1 binding to porcine kidney (inner medulla) membranes Endothelin B receptor
T1 sequence (P35463 whole entry): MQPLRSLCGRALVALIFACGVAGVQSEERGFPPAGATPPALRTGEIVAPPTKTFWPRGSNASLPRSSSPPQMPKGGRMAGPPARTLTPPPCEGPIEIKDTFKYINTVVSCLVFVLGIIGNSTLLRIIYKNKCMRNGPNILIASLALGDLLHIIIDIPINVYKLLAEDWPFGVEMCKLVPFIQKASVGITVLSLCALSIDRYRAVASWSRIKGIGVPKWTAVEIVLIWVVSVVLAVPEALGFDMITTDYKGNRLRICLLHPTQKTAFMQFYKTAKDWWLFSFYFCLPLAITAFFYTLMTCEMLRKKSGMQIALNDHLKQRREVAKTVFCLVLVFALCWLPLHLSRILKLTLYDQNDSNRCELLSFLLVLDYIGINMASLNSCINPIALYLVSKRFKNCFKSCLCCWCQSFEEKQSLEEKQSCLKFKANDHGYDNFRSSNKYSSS

Endothelin-1 receptor = target: T2, Endothelin-1 receptor (Rattus norvegicus, UniProt P26684); assay: In vitro ability to inhibit specific [125I]ET1 binding to rat aorta membranes Endothelin A receptor; type: tissue-based
T2 sequence (P26684 whole entry): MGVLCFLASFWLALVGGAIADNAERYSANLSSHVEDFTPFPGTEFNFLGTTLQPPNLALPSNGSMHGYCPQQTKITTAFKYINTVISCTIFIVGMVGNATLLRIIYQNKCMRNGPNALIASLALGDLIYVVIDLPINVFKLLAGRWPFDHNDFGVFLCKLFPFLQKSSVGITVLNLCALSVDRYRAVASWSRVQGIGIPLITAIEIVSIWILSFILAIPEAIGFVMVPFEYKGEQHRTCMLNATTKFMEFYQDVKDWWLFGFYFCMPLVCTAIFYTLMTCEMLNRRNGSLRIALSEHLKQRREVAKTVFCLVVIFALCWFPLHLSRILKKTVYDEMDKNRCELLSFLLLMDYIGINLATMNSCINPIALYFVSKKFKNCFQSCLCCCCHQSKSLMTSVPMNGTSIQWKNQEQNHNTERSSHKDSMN

Rattus norvegicus = organism: Rattus norvegicus; assay: Compound was evaluated for the functional assay performed by obtaining ET-1 concentration-response curves [pA2(ETA)] in isolated rat aortic rings; conditions: Aorta, read-out: pA2 (converted)
Summary of the method: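 Functional ETA assay: ET-1 concentration-response curves in isolated rat aortic rings with the endothelium removed. Antagonism is expressed as pA2.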

Oryctolagus cuniculus = organism: Oryctolagus cuniculus; assay: Compound was evaluated for the functional assay performed by obtaining sarafotoxin 6c concentration-response curves [pA2(ETB)] in isolated rabbit jugularis vein

Row | IC50 [1] | IC50 (Endothelin-1 receptor) | SMILES | Kb (Rattus norvegicus) | Kb (Oryctolagus cuniculus)
1 | 1600 nM | 580 nM | COc1ccc(C(=O)/C(Cc2ccc(OC(C)(C)C)cc2)=C(\C(=O)O)c2ccc3nsnc3c2)cc1 | – | –
2 | 3200 nM | 17 nM | COc1ccc(C(=O)/C(Cc2ccc(SC)cc2)=C(\C(=O)O)c2ccc3nsnc3c2)cc1 | – | –
3 | – | – | CCCCN(CCCC)C(=O)CN1C[C@H](c2ccc3c(c2)OCO3)[C@@H](C(=O)O)[C@@H]1c1ccc(OC)cc1 | 2.51 nM | 794 nM
